# Rows were chosen to be rich in hits. Some 4.8% of all compounds tested hit in one or more screens of this group.
# WT yeast gro inh: growth inhibition of WT yeast, mitochondrial fusion screen; 190,000 tested, 2.1% active; inhibition, % at 10 µM; mitochondrial fusion phenotypic screen, WT strain; AID 1362; in the data active means inhibition above about 58%; tested in S. cerevisiae
# Efflux pump mplx: antifungal efflux pump inhibition, Nile Red retention | S. cerevisiae Candida pump triplex | inhibition, % at 10 µM | 330,000 tested, 0.44% active | AID 485275;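 active means plate passing quality check with inhibition over a set limit, or well fluorescence over plate mean plus 4 SD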;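 further: Nile Red retained in pooled yeast measured as flow cytometry median fluorescence; higher means more Nile Red kept so more efflux inhibition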
# T cruzi repl: T. cruzi replication inhibition | T. cruzi beta-gal in NIH3T3, luminescence, 90 h | inhibition, % (no concentration beside the values) | 300,000 tested, 1.4% active | AID 1885;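 active means mean inhibition across valid replicates above about 55%, limit read from the data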;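 further: signal also drops with host cell toxicity which is not excluded here; higher percent means less beta-gal luminescence so fewer parasites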
#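 System: NIH/3T3 fibroblasts plus reporter T. cruzi. Medium: DMEM plus 2% FBS. Probe or stimulus: 5000 reporter trypomastigotes per well. Compound: single 50 nL compound addition per well in DMSO. Incubation: co-culture of at least 90 h after 3 h attachment. Detection: GalScreen β-gal luminescence, detergent lysis, 60 min. Evaluation: parasite load inhibition, %.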
# SUMO Mot1 rescue: inhibitors of SUMOylation pathway: yeast Mot1-301 growth rescue; S. cerevisiae Mot1-301 growth rescue, ATP luminescence, 38.5C; percent above DMSO median, 100 means doubled; growth rescue, % at 18.8 µM; 320,000 tested, 1% active; AID 2716;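 active means every valid replicate shows activation above 250% relative to neutral control wells; inactive means the rest, any valid replicate at or below 250%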
# CSC inhib: blocks cancer stem cells; cancer stem cell-like cells viability, luminescence; AID 2717; 300,000 tested, 1.1% active; inhibition, % at 7.5 µM; in the data active means inhibition above about 75%; tested in HMLE shEcad cells
# Beta apoptosis: blocks beta cell apoptosis; protection from apoptosis, % (no concentration beside the values); INS-1E cytokine-induced death, ATP luminescence, 48 h; percent of positive-control rescue, neutral wells zero; 300,000 tested, 0.8% active; AID 435005;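 active means Every replicate reaches about 75%, or at least half do and their mean reaches it too, limit read from the data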;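 further: higher means more ATP so stronger rescue from cytokine killing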
# Yeast cmpd fluor: counter-screen for efflux pump inhibitors: compound fluorescence; AID 588517; fluorescence ratio to DMSO, % at 10 µM; S. cerevisiae AD/pABC3, flow cytometry; shares compounds with Efflux pump mplx; 1,700 tested, 4% active;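 active means fluorescence ratio to DMSO above its plate's cutoff, the plate mean ratio plus 5 SD, cut at about 210% in these data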;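 further: unstained yeast with no Nile Red so the signal is compound autofluorescence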
# Mdr1 pump inh: blocks the Candida albicans Mdr1 efflux pump in yeast; shares compounds with Efflux pump mplx; S. cerevisiae AD/CaMDR1, Nile Red efflux, flow cytometry; inhibition, % at 10 µM; 1,700 tested, 1% active; AID 588518; in the data active means inhibition above about 26%;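 further: higher means more Nile Red retained so more efflux inhibition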
# Cdr2 pump inh: blocks the Candida albicans Cdr2 efflux pump in yeast | 1,700 tested, 4% active | Nile Red retention ratio vs DMSO, % at 10 µM | S. cerevisiae AD/CaCDR2, Nile Red retention, flow cytometry | shares compounds with Efflux pump mplx; in the data active means Nile Red retention ratio vs DMSO above about 190%;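 further: higher ratio means more blocking of Cdr2 efflux of the dye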
# Cdr1 pump inh: Candida Cdr1 efflux pump inhibition; inhibition, % at 10 µM; S. cerevisiae AD/CaCDR1, Nile Red efflux, flow cytometry; shares compounds with Efflux pump mplx; AID 588522; 1,700 tested, 1% active;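 active means inhibition above the screen-wide mean plus twice its standard deviation, cut at about 32% in these data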
# A number is an active result; – = inactive; · = not tested or not shown.
SMILES,WT yeast gro inh,Efflux pump mplx,T cruzi repl,SUMO Mot1 rescue,CSC inhib,Beta apoptosis,Yeast cmpd fluor,Mdr1 pump inh,Cdr2 pump inh,Cdr1 pump inh
CN(C)c1ccc(/C=C2/C=C(c3ccc4c(c3)CCCC4)OC2=O)cc1,·,0.8,–,–,–,–,–,–,–,–
COc1ccc(Br)cc1/C=c1\sc2nc(-c3ccco3)nn2c1=O,·,1.1,–,–,–,–,–,–,–,–
COc1ccc(-c2nc(NC(=O)CSc3nnc(C)s3)ns2)cc1,–,0.8,–,–,–,–,–,–,–,–
CC(=O)Nc1nc2ccccc2n1CCOc1ccccc1,–,–,–,–,–,–,·,·,·,·
CC(=O)c1c(COC(=O)c2ccccc2)nc2ccccc2[n+]1[O-],–,1.8,–,–,–,·,–,–,–,–
COc1cc2c(cc1OC)CN(C(=S)Nc1ccc(C)cc1C)CC2,–,1.1,–,–,–,–,–,–,–,–
NC(=O)C1c2ccccc2Oc2ccccc21,·,4.9,–,–,–,–,–,–,–,–
C=CC[C@@H](CC(=O)N(CCO)Cc1ccccc1)C(=O)N[C@H](COC(=O)[C@@H](CC=C)Cc1ccc(F)cc1)Cc1c[nH]c2ccccc12,·,162,·,–,–,–,–,136,–,135
Cc1ccc2c(c1)C(=O)N1[C@H]3c4cc(Cl)ccc4OC[C@@H]3[C@H](c3ccccc3)[C@]1(C)C(=O)N2,·,–,·,–,–,–,–,–,–,–
CC(C)C(O)(C#CCN1CCCCC1)C(C)C,–,14,–,–,–,–,–,–,–,–
COc1ccc2c(c1)c(C(=O)N/N=C/c1cccc(O)c1)c(C)n2C,–,–,–,–,–,–,·,·,·,·
CC(=O)NC(c1cccc([N+](=O)[O-])c1)c1c(OC(C)=O)ccc2ccccc12 (stereo not given),–,–,–,–,·,–,·,·,·,·
Cc1cc(C)c(OCC(=O)Nc2ccccc2N2CCOCC2)c(C)c1,–,11,–,–,–,–,–,–,–,–
CC1CCN(Cc2c(C(=O)N/N=C/c3ccc(OC(C)C)cc3)nnn2-c2nonc2N)CC1,·,0.4,–,–,–,–,–,–,–,–
CCC(C)C(=O)Nc1nnc(CCc2ccccc2)s1 (stereo not given),·,1.2,–,–,–,–,–,–,–,–
CCOC(=O)C(C(=O)OCC)c1cc(Br)c2noc3c2c1C(=O)c1ccccc1-3,–,0.8,64.7,–,116.9,–,826.4,–,193.0,–
Cc1c(C)n(C)c2ccc(C(=O)N3CCN(c4ccccc4)CC3)cc12,·,–,–,–,–,–,·,·,·,·
Cc1cc2nc3s/c(=C/c4ccc(-c5ccccc5C(=O)O)o4)c(=O)n3c2cc1C,·,0.9,–,–,–,–,–,–,–,–
O=C(Cn1ncc(Cl)c(Cl)c1=O)N1CCOCC1,–,–,–,–,–,–,·,·,·,·
CCNC(=S)N=Nc1c(O)n(Cc2ccc(Cl)cc2)c2ccccc12,–,–,–,·,–,–,·,·,·,·
COc1ccccc1-c1nc(-c2ccccc2)[nH]c(=O)c1C#N,–,–,–,–,–,–,·,·,·,·
CCN1CCN(c2cc(SC(C)C)nc(-c3ccc(OC)cc3)n2)CC1,–,·,–,·,·,·,–,–,–,–
Cc1ccc(CNC(=O)CCc2c(C)nn(-c3ccc(N4CCOCC4)nn3)c2C)cc1,·,2.0,–,–,–,–,–,–,–,–
CCOC(=O)N1CCC2(CC1)NCCc1c2[nH]c2ccccc12,·,0.9,–,–,–,–,–,–,–,–
